The results in this text go back to ChEMBL document CHEMBL1255510, “Discovery of a class of calcium sensing receptor positive allosteric modulators; 1-(benzothiazol-2-yl)-1-phenylethanols” (Bioorg Med Chem Lett, 2010).

As usually defined, the EC50 is the concentration needed to bring the measured effect to its halfway point. By microsomal CLint is commonly meant the capacity of the preparation to metabolise the compound, expressed as a volume cleared per time.

Where a name gives a salt, the structure may show the parent alone. The source made the active and inactive calls. No cut-off for these calls is given here. Some results are limits rather than exact numbers.

The target of data set [1] is T1, Extracellular calcium-sensing receptor (Homo sapiens, UniProt P41180).
T1 sequence (P41180 whole entry): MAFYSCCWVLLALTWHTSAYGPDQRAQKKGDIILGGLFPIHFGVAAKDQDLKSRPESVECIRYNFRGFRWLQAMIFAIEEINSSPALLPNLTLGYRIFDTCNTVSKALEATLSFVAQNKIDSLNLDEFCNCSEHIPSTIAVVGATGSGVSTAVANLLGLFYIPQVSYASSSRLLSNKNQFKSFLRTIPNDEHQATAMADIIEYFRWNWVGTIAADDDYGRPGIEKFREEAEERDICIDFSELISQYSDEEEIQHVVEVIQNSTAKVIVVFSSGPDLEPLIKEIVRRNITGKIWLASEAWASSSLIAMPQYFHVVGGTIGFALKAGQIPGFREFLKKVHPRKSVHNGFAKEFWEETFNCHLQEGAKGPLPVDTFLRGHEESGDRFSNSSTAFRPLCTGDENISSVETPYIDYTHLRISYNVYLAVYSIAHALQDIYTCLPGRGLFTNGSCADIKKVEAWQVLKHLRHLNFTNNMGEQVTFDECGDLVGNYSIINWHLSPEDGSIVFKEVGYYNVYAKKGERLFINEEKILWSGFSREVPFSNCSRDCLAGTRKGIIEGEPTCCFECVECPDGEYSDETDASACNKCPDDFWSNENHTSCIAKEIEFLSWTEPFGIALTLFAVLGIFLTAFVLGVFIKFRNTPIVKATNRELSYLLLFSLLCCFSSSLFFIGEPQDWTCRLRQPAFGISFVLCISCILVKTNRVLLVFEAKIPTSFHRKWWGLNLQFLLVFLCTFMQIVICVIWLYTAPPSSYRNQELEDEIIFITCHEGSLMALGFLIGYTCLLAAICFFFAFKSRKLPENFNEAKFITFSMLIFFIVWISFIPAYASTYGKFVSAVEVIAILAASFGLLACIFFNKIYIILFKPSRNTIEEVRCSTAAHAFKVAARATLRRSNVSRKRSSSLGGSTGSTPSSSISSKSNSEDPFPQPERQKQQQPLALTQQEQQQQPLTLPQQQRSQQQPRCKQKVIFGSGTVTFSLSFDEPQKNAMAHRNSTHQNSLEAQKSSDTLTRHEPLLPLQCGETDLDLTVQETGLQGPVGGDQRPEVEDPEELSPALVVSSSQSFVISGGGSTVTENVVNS
Briefly: Positive allosteric modulation of calcium sensing receptor by cell based assay. In kind it is functional. The method, boiled down: (§1)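 R-SAT cell-based functional assay; cells kept in DMEM with 0.8 mM MgCl2 and 1.6 mM CaCl2 to raise sensitivity. Means of at least three independent experiments, standard deviation reported.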

Data set [2] deals with T2, Extracellular calcium-sensing receptor (Homo sapiens) (UniProt P41180).
T2 sequence (whole entry): T1 sequence (P41180 whole entry)
Kind of data set: Positive allosteric modulation of calcium sensing receptor by cell based assay relative to control. In kind it is functional. The method, boiled down:
as §1

Data set [3] has as its target T2, Extracellular calcium-sensing receptor (Homo sapiens). Kind of data set: Positive allosteric modulation of calcium sensing receptor at 10 nM by cell based assay. The data set is classed as functional.
Data set [4] shares this target. Briefly: Positive allosteric modulation of calcium sensing receptor at 10 nM by cell based assay relative to control. In kind it is functional.
For data set [5] the target is unchanged. Kind of data set: Positive allosteric modulation of calcium sensing receptor by phosphatidyl inositol hydrolysis assay. The data set is classed as functional.
Data set [6] is described as follows: Intrinsic clearance in human liver microsomes. The data set is classed as ADME, Microsome. In general terms: Liver microsomes are a subcellular fraction often used to study metabolism.
Another data set is filed under the species Homo sapiens. Kind of data set: Activation of human GABAB receptor.
The target in data set [7] is T3, Parathyroid hormone/parathyroid hormone-related peptide receptor (Homo sapiens) (UniProt Q03431).
T3 sequence (whole entry): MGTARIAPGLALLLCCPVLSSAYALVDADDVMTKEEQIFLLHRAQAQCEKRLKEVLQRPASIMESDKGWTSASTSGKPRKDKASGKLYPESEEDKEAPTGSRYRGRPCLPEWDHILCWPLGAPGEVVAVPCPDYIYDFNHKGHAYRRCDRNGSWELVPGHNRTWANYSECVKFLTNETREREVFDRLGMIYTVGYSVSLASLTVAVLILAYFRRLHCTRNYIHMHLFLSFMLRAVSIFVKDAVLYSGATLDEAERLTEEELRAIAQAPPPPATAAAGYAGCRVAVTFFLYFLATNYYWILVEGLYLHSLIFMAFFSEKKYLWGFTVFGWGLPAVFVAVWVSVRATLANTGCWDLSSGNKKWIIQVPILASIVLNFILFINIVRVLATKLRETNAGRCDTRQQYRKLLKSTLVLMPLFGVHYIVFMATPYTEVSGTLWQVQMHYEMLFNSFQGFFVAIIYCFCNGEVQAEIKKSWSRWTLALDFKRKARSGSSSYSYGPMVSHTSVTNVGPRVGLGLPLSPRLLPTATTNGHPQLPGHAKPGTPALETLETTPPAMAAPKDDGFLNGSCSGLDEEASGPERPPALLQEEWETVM
Kind of data set: Activation of human PTH1 receptor.

Another data set relates to Rattus norvegicus. Briefly: Reduction of parathyroid hormone level in Sprague-Dawley rat at up to 10 mg/kg, sc after 1 hr by ELISA. Details: dose 10 mg/kg. In kind it is functional, organism-based. The method, boiled down: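 Male Sprague–Dawley rats dosed subcutaneously; blood sampled 1 h post-dose and plasma PTH measured by ELISA.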
In general terms: An ELISA detects its analyte on a solid surface through an enzyme-linked reagent.

With `C[C@@H](NCCCc1cccc(C(F)(F)F)c1)c1cccc2ccccc12` [CINACALCET HYDROCHLORIDE], in data set [1], the EC50 was 0.02 µM. In addition, the Efficacy in data set [2] was 115%.
In the same order, the values of `Cc1ccccc1C(C)(O)c1nc2ccccc2s1` (stereo not given) are 0.251 µM and 72%.
Turning to `Cc1ccc(C(O)c2nc3ccccc3s2)c(C)c1` (stereo not given), the outcome in data set [3] and in [4] was inactive.
As to `OC(c1ccccc1)(c1ccc(Cl)c(Cl)c1)c1nc2ccccc2s1` (stereo not given), the result in data set [3] and in data set [4] was inactive.
Consider `Cc1ccc([C@@](C)(O)c2nc3ccccc3s2)c(C)c1`, for which, in data set [5], the result was Active. The concentration giving a half-maximal response (EC50) in [1] was 0.0794 µM. The Efficacy in data set [2] turned out to be 79%.
Take `Cc1cc(C(C)(O)c2nc3ccccc3s2)ccc1F` (stereo not given): in data set [1], the EC50 is 0.158 µM. In addition, the Efficacy in data set [2] came out at 62%.
As to `Cc1ccc([C@](C)(O)c2nc3ccccc3s2)c(C)c1`, the result in data set [5] was Active. The EC50 in data set [1] is 0.01 µM. In addition, the Efficacy in [2] turned out to be 83%.
`Cc1cc(C)c2c(c1)C(O)(c1nc3ccccc3s1)CCC2` (stereo not given): the EC50 in data set [1] was 0.316 µM. Further, the Efficacy in [2] amounted to 81%.
In the case of `Cc1cc(Cl)ccc1C(C)(O)c1nc2ccccc2s1` (stereo not given), the concentration giving a half-maximal response (EC50) in data set [1] is 0.0316 µM. The Efficacy in data set [2] was 94%.
On the same counts, the results for `Cc1ccc(C(O)(c2nc3ccccc3s2)C2CC2)c(C)c1` (stereo not given) are 0.2 µM and 76%.
On the same counts, the results for `CC(O)(c1ccc2ccccc2c1)c1nc2ccccc2s1` (stereo not given) are 0.631 µM and 53%.
On to `CC(O)(c1nc2ccccc2s1)c1ccc(Cl)cc1Cl` (stereo not given), for which, in data set [1], the concentration giving a half-maximal response (EC50) was 0.1 µM. For the same compound, the Efficacy in data set [2] worked out at 82%. In data set [6], the microsomal CLint is 66 µL/min/mg.
On the same counts, the results for `CC(O)(c1ccc(Cl)cc1)c1nc2ccccc2s1` (stereo not given) are 0.398 µM, 68% and above 200 µL/min/mg.
With `COc1ccccc1C(C)(O)c1nc2ccccc2s1` (stereo not given), the concentration giving a half-maximal response (EC50) in data set [1] is 3.98 µM. The Efficacy in [2] was determined as 26%.
For `Cc1ccc(C(C)(O)c2nc3ccccc3s2)c(C)c1` (stereo not given), the outcome (in [5]; in the data set on Rattus norvegicus) was Active. Further, the outcome (in the data set listed under Homo sapiens; in data set [7]) was inactive. In addition, the EC50 in data set [1] is 0.0251 µM. Further, the Efficacy in data set [2] amounted to 91%. The microsomal CLint in data set [6] amounted to 396 µL/min/mg.
In the case of `Cc1ccc(C(C)c2nc3ccccc3s2)c(C)c1` (stereo not given), the EC50 in data set [1] is 2.51 µM. Also, the Efficacy in data set [2] was 88%.
On the same counts, the results for `CC(O)(c1ccc(Cl)c(Cl)c1)c1nc2ccccc2s1` (stereo not given) are 0.1 µM and 62%.
Turning to `C=C(c1nc2ccccc2s1)c1ccc(C)cc1C`, the result in [3] and in data set [4] was inactive.
